Published values from different studies.

With Cc1cnc(N2CC3(CCOCC3)C2)c(C(=O)Nc2ccc(C(=O)N3CCc4cc(C(=O)Nc5c(C)cccc5F)sc4-c4ccccc43)cc2)c1 the half-life was 2.4 h (dog, plasma; intravenous, 0.1 mg/kg, single dose).
Oc1c(-n2ccnn2)cnn1-c1cc(N2CCOCC2)ncn1 gave a half-life of 2.7 h (female dog, plasma; intravenous, 3 mg/kg).
The half-life of Cc1nnc2sc(C(=O)NCc3ccc(-c4cccnc4F)cc3)c(N)c2c1C is reported as 1 h (dog, plasma; intravenous).
For O=C(NCCN1CCCC1)c1cc(-c2ccc(CN3CCOCC3)cc2)nc2ccc(F)cc12, the half-life was 13 h (male beagle dog, blood; intravenous, 1 mg/kg).
CC[C@@H]1CN(C(=O)NCC(F)(F)F)C[C@@H]1c1cnc2cnc3[nH]ccc3n12 gave a half-life of 11.6 h (beagle dog, plasma; oral, 1 mg/kg, single dose).
For C=CC(=O)Nc1cc(Nc2nccc(Nc3cc(Cl)c(F)cc3C(C)(C)O)n2)c(OC)cc1N1CC[C@@H](N(C)C)C1, the half-life was 13.9 h (beagle dog, plasma; intravenous, 1 mg/kg).
For CCn1c(=O)c(-c2cc(NC(=O)Nc3ccccc3)c(F)cc2Br)cc2cnc(NC)cc21, the half-life was 6.96 h (beagle dog, plasma; oral, 5 mg/kg, single dose).
COc1cc2c3c(n(CCCN4CCOCC4)c(=O)c2cc1OC)-c1cc2c(cc1C3=O)OCO2 has a half-life of 14 h (female beagle dog, plasma; intravenous, 100 mg/m², infusion).
